Measured values gathered from unrelated publications.
Protocols differ between the studies behind these lines.
PPARA: Peroxisome proliferator-activated receptor alpha (PPARA, Homo sapiens, UniProt Q07869)
MMP1: Interstitial collagenase (MMP1, Homo sapiens, UniProt P03956)
OXSR1: Serine/threonine-protein kinase OSR1 (OXSR1, Homo sapiens, UniProt O95747)

C#Cc1n[nH]c2c(-c3cn([C@@H](C)c4ccccn4)c(=O)[nH]c3=O)cc(F)cc12
inhibition (Eukaryotic elongation factor 2 kinase (EEF2K, Homo sapiens, UniProt O00418); enzyme activity, inhibitor; 0.1 µM): 4.2%

Clc1cccc(-c2c[nH]c3nccc(N4CCOCC4)c23)c1
ΔTm (Serine/threonine-protein kinase 4 (STK4, Homo sapiens, UniProt Q13043); thermal stability, DSF): > 7.4 °C

O=S(=O)(O)C(F)(F)C(F)(F)C(F)(F)C(F)(F)C(F)(F)C(F)(F)F
Emax (PPARA; reporter gene, agonist, luciferase; COS-7): 67%

Cc1nn(C)cc1-c1nc2c(N3CCN(Cc4ccc(Cl)cc4)CC3)c(Cl)cnc2[nH]1
remaining binding (Serine/threonine-protein kinase 36 (STK36, Homo sapiens, UniProt Q9NRP7); binding, competition with immobilised ligand; 1 µM): 74%

O=C(O)C(F)(OC(F)(F)C(F)(F)C(F)(F)F)C(F)(F)F (centres unmarked)
Emax (PPARA; reporter gene, agonist, luciferase): 134%

COc1ccc(S(=O)(=O)N(CC(=O)NO)CC(C)C)cc1
inhibition (MMP1; enzyme activity, inhibitor; 0.1 µM): 2%

O=C(Nc1cccnn1)N1CCN([C@@H]2CCOc3cc(C(F)(F)F)ccc32)CC1
inhibition (MMP1; cell-free assay; 20 µM): 8%

Nc1ncc(-c2nc(N3CCOCC3)nc(N3CCOCC3)n2)c(C(F)F)n1
remaining binding (OXSR1; binding, competition with immobilised ligand; 10 µM): 54%

O=S(=O)(O)C(F)(F)C(F)(F)C(F)(F)C(F)(F)C(F)(F)C(F)(F)C(F)(F)C(F)(F)F
Emax (PPARA; reporter gene, agonist, luciferase): 33%

CN1CCN(c2ccc(Nc3nccc(-c4cccc([N+](=O)[O-])c4)n3)cc2C(F)(F)F)CC1
remaining binding (Calcium-dependent protein kinase 1 (CDPK1, Plasmodium falciparum, UniProt P62344); binding; 10 µM): 4.2%

COc1cc(Nc2ncc(F)c(Nc3ccc4c(n3)NC(=O)C(C)(C)O4)n2)cc(OC)c1OC
inhibition (OXSR1; binding, competition with immobilised ligand; 10 µM): 71%

COc1ncccc1-c1cnn2ccc(N3CCN(C(=O)OC(C)C)CC3)nc12
remaining binding (Myosin-IIIa (MYO3A, Homo sapiens, UniProt Q8NEV4); binding, competition with immobilised ligand; 1 µM): 95%

COC(=O)CC[C@H](NC(=O)[C@H](CC(C)C)NC(=O)OCc1ccccc1)C(=O)N[C@@H](Cc1cnc[nH]1)C(=O)N[C@@H](CC(=O)OC)C(=O)CF
inhibition (Caspase-9 (CASP9, Homo sapiens, UniProt P55211); enzyme activity, inhibitor; 1 µM): 50%

CC1CCC(C(C)C)C(P(=O)(c2ccccc2)c2ccccc2)C1 (centres unmarked)
remaining activity (Potassium voltage-gated channel subfamily A member 5 (KCNA5, Homo sapiens, UniProt P22460); ion current, inhibitor, patch clamp; 1 µM): -94.5%
